Assays:
Assay type in all cases: functional, cell-based
[1] = target: T1, Cysteinyl leukotriene receptor 2 (Homo sapiens) (UniProt Q9NS75); assay: (§1) Antagonist activity at human recombinant CysLT2 receptor expressed in human HEK293 cells assessed as reduction in LTD4-induced cytosolic free Ca2+ level after 30 mins by fluorescence assay relative to control
T1 sequence (whole entry): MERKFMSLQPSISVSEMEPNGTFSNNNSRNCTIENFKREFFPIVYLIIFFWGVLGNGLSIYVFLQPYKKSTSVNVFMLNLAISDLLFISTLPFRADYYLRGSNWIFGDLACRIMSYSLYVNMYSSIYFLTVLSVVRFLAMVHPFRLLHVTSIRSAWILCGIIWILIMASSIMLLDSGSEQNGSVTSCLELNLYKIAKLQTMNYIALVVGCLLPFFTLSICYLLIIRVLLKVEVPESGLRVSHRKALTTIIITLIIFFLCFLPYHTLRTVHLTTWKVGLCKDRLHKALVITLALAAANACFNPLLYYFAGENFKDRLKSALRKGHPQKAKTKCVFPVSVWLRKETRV
Outline: (§2)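 HEK293 cells stably transfected with pcDNA3.1(+)-hCysLT2 were grown at 37 °C in 5% CO2 and plated. After 24 h they were preincubated for 30 min in BSS with or without test compound. Cells were then stimulated with LTD4, with ATP as a positive stimulus. [Ca2+]i fluorescence was read at 37 °C (ex 485/em 525 nm). The response was taken as peak minus basal and expressed as % of BSS-only control.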

[2] = target: T2, Cysteinyl leukotriene receptor 2 (Homo sapiens, UniProt Q9NS75); assay: as §1; outline: as §2
T2 sequence (Q9NS75 whole entry): T1 sequence (whole entry)

[3] = target: T3, Cysteinyl leukotriene receptor 1 (Homo sapiens) (UniProt Q9Y271); assay: Antagonist activity at CysLT1 receptor (unknown origin) expressed in human dU937 cells assessed as reduction in LTD4-induced cytosolic free Ca2+ level at 1 uM after 30 mins by fluorescence assay relative to control
T3 sequence (whole entry): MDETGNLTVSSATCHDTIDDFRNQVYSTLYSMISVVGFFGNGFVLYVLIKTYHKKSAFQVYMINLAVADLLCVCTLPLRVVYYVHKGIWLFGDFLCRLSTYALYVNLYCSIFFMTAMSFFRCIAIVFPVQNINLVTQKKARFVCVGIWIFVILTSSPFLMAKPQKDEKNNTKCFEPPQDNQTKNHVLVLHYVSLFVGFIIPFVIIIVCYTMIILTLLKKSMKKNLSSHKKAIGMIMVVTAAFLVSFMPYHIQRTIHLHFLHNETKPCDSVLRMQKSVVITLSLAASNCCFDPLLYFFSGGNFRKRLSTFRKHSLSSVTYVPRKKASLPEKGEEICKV

[4] = target: T1, Cysteinyl leukotriene receptor 2 (Homo sapiens); assay: Antagonist activity at human recombinant CysLT2 receptor expressed in human HEK293 cells assessed as reduction in LTD4-induced cytosolic free Ca2+ level at 1 uM after 30 mins by fluorescence assay relative to control
Outline: as §2, with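 “stimulus.” for “stimulus. [Ca2+]i fluorescence was read at 37 °C (ex 485/em 525 nm).”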

Row | Structure (SMILES) | Activity [1] | Imax [1] [%] | IC50 [2] [µM] | inhibition [3] [%] | inhibition [4] [%]
1 | O=C(O)COc1ccc(C(=O)O)cc1C(=O)/C=C/c1ccc(OCCCCOc2ccc(Cl)cc2)cc1 | Dose-dependent effect | 72.8 | 7.5 | 7 | 44
2 | CCCCCCCCCCCCOc1cccc(/C=C/C(=O)c2cc(C(=O)O)ccc2OCC(=O)O)c1 | Dose-dependent effect | 80.5 | 0.25 | 4.8 | 70.5
3 | CCCCCCCCCCCCOc1ccc(/C=C/C(=O)c2ccc(C(=O)O)cc2OCC(=O)O)cc1 |  |  |  | 10.6 | 
4 | CCCCCCCCCCCCOc1ccc(/C=C/C(=O)c2cc(C(=O)O)ccc2OCC(=O)O)cc1 |  |  |  | 35.7 | 
5 | CCCCCCCCOc1ccc(/C=C/C(=O)c2ccc(C(=O)O)cc2OCC(=O)O)cc1 |  |  |  | 8.6 | 
6 | N#CCOc1cc(C(=O)O)ccc1C(=O)/C=C/c1ccc(OCCCCOc2ccc(Cl)cc2)cc1 |  |  |  |  | 10.4

Reference: ChEMBL document CHEMBL2413074, “Structure-based drug design using GPCR homology modeling: toward the discovery of novel selective CysLT2 antagonists” (Eur J Med Chem, 2013)
